Results taken from paper PMC10424182 (Journal of Medicinal Chemistry, 2023).
Read-outs that look alike come from different tables or passages of the source.

Experiments:
Assay type in all cases: binding
[1] = molecular target: T1, AD brain homogenates (mixed 3R/4R-tau) (Homo sapiens, UniProt P10636); assay: Competition
[2] = molecular target: T2, PSP brain homogenates (4R-tau aggregates) (Homo sapiens, UniProt P10636); assay: Competition
In short: (§1)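 Post-mortem human brain homogenate in PBS pH 7.0, 100 μg tissue/mL final, with ~1 nM tritiated radioligand and unlabelled test compound at 0.1–1000 nM (0.25% DMSO final for non-Enamine compounds). Incubated 60 min at room temperature, then GF/B filtration, four PBS washes and scintillation counting. Full inhibition was taken as counts displaced by 1 μM unlabelled radioligand. Triplicates at each concentration.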

[3] = molecular target: T3, CBD brain homogenates (4R-tau aggregates) (Homo sapiens, UniProt P10636); assay: Competition
T3 sequence (P10636 1-441 isoform P10636-8): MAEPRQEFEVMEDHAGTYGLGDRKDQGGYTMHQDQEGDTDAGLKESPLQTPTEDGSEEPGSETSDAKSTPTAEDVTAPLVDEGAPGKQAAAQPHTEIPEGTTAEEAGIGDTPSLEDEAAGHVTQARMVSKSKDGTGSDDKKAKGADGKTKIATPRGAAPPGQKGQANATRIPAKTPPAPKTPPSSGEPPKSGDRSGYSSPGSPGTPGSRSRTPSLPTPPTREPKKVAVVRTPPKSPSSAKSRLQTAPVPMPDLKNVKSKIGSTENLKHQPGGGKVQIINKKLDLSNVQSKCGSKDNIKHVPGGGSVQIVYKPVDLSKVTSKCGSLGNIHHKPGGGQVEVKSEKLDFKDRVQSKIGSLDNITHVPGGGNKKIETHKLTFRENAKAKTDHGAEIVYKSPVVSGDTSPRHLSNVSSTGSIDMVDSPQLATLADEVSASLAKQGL
In short: as §1

[4] = molecular target: T1, AD brain homogenates (mixed 3R/4R-tau); assay: Competition; remark: listed apart in the source
[5] = molecular target: T2, PSP brain homogenates (4R-tau aggregates); assay: Competition; remark: listed apart in the source
In short: as §1

[6] = molecular target: T1, AD brain homogenates (mixed 3R/4R-tau); assay: Competition; remark: listed apart in the source
[7] = molecular target: T2, PSP brain homogenates (4R-tau aggregates); assay: Competition; remark: listed apart in the source
In short: as §1

[8] = molecular target: T3, CBD brain homogenates (4R-tau aggregates); assay: Competition; remark: listed apart in the source
In short: as §1

[9] = molecular target: T1, AD brain homogenates (mixed 3R/4R-tau); assay: Competition; remark: listed apart in the source
[10] = molecular target: T2, PSP brain homogenates (4R-tau aggregates); assay: Competition; remark: listed apart in the source
In short: as §1

[11] = molecular target: T3, CBD brain homogenates (4R-tau aggregates); assay: Competition; remark: listed apart in the source
In short: as §1

[12] = molecular target: aggregated amyloid-beta (Aβ) in AD tissue (Homo sapiens, UniProt P05067); assay: Competition
Sequence of aggregated amyloid-beta (Aβ) in AD tissue (P05067 672-713): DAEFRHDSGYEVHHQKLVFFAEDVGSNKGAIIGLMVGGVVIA
In short: as §1

[13] = molecular target: T1, AD brain homogenates (mixed 3R/4R-tau); assay: Single concentration; conditions: 300 nM unlabeled compound
[14] = molecular target: T2, PSP brain homogenates (4R-tau aggregates); assay: Single concentration; conditions: 300 nM unlabeled compound
In short: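 A PSP homogenate (100 μg tissue/mL) was run with ~1 nM [3H]-ligand as in the Ki assay, with a single 300 nM test compound, 60 min at room temperature, then filtered and counted. 0% was specific binding with no competitor; 100% was nonspecific binding at 1 μM unlabelled radioligand. The % value is […] divided by the 0%−100% count difference, ×100. Run in triplicate.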

T2 sequence (P10636 1-441 isoform P10636-8): as the sequence (P10636 1-441 isoform P10636-8) above
T1 sequence (P10636 623-758 limits assumed): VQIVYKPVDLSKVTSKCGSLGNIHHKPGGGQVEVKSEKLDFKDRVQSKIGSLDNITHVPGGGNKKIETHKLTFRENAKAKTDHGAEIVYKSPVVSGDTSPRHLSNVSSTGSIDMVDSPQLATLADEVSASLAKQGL

Row | Structure (SMILES) | Ki [4] | Ki [5] | Ki [6] | Ki [7] | Ki [8] | further results
1 | OC1CCN(c2ncc(-c3cc4ccc(F)cc4[nH]3)cn2)CC1 [Compound 1, 1-(5-(6-fluoro-1H-indol-2-yl)pyrimidin-2-yl)piperidin-4-ol] |  |  | 270 nM | 250 nM | 210 nM | Ki [9]: 80 nM; Ki [10]: 95 nM; Ki [11]: 71 nM; Ki [12]: 142 ± 5 nM
2 | Oc1cccc2sc(-c3cnc(N4CCC(O)CC4)nc3)cc12 [Compound 6] | 12 nM | 22 nM |  |  |  | inhibition of [^3H]1, AD tissue [13]: > 65%; inhibition of [^3H]1, PSP tissue [14]: > 65%
3 | O=C1CCN(c2ncc(-c3cc4ccccc4[nH]3)cn2)CCN1 [Compound 19] | 21 nM | 22 nM |  |  |  | 
4 | O[C@@H]1CCN(c2ccc(-c3cc4ccc(F)cc4[nH]3)cn2)C1 [Compound 20] | 18 nM | 18 nM |  |  |  | 
5 | Fc1ccc2cc(-c3cnc(N4CCOCC4)nc3)[nH]c2c1 [Compound 21, 4-(5-(6-fluoro-1H-indol-2-yl)pyrimidin-2-yl)morpholine] |  |  | 270 nM | 270 nM | 230 nM | Ki [9]: 100 nM; Ki [10]: 93 nM; Ki [11]: 110 nM; Ki [12]: 62 ± 3 nM
6 | CNc1ccc(/C=C/C=C/c2nc3ccc(OCC(O)CF)cc3s2)cn1 (centres unmarked) [PM-PBB3, reference compound] | 15 nM | 18 nM | 7930 nM | > 10000 nM | 1540 nM | 
7 | Fc1ccc(-c2ccc3c(c2)[nH]c2ccncc23)cn1 [Tauvid] | > 1000 nM | > 1000 nM |  |  |  | 

Continued, in another order:

Row | Ki [4] | Ki [5] | Ki [6] | Ki [7] | Ki [8] | Structure (SMILES) | further results
8 | 745 nM | 520 nM |  |  |  | OCC1CCN(c2ccc(-c3cc4cc(O)ccc4[nH]3)c(F)n2)CC1 [CBD-2115, 2-(2-fluoro-6-(4-(hydroxymethyl)piperidin-1-yl)pyridin-3-yl)-1H-indol-5-ol] | Ki [1]: 7140 nM; Ki [2]: > 10000 nM; Ki [3]: 2930 nM
9 | 96 nM | 315 nM |  |  |  | Nc1c(F)ccc2cnc(-n3ccc4ccncc43)cc12 [MK-6240] | 
10 | 58 nM | 89 nM |  |  |  | Fc1cc(-c2ccc3c(n2)[nH]c2ccncc23)ccn1 [PI-2620] | 
